{
  "source": "PubChem BioAssay AID588704",
  "about": "(Broad Institute, 2011)",
  "note": "The source made the active and inactive calls.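 Rule for the calls: active = strong luminescence drop, meaning toxicity to breast epithelial cells with E-cadherin silenced, a stem-like cancer model; inactive = the rest.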",
  "data": [
    {"system": "HMLE_shECad viability, CellTiter-Glo luminescence, 72 h", "assay": "HMLE_shECad cancer stem cell-like viability inhibition, dose response, CellTiter-Glo luminescence, dry powder (AID 588704)", "conditions": "not given", "outline": "(§1)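 Incubation: Compound added 24 h after seeding, then 72 h exposure | Test system: EMT-induced HMLE_shECad cancer stem cell-like cells | Repeats: Two replicates (duplicate) | Measured by: CellTiter-Glo luminescence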", "units": {"AC50": "nM"}, "values": [
      {"compound": "O=C(COc1cc(Cl)ccc1Cl)N/N=C/c1ccc[nH]1", "AC50": 930},
      {"compound": "O=C(N/N=C/c1ccc[nH]1)c1cc2ccccc2o1", "AC50": 2460},
      {"compound": "Cc1cc(Cl)ccc1OCC(=O)N/N=C/c1ccc[nH]1", "AC50": 4580},
      {"compound": "O=C(COc1ccc(Cl)cc1Cl)N/N=C/c1ccc[nH]1", "AC50": 3390},
      {"compound": "O=C(COc1c(Cl)cc(Cl)cc1Cl)N/N=C/c1ccc[nH]1", "AC50": 470},
      {"compound": "CC(C)(C)c1ccc2c(c1)OC(C(=O)N/N=C/c1ccc[nH]1)CO2", "note": "(configuration not stated)", "AC50": 3480}
    ]},
    {"system": "not listed separately", "assay": "HMLE_shECad cancer stem cell-like viability inhibition, dose response, CellTiter-Glo luminescence, dry powder (AID 588704)", "conditions": "HMLE_shECad viability, CellTiter-Glo luminescence, 72 h", "outline": "as §1", "values": [
      {"compound": "O=C(COc1ccc(Cl)cc1Cl)N/N=C/c1cnc[nH]1", "outcome": "inactive"}
    ]}
  ]
}
